Laboratory results from ChEMBL document CHEMBL3779805, “Orally bioavailable pyridine and pyrimidine-based Factor XIa inhibitors: Discovery of the methyl N-phenyl carbamate P2 prime group” (Bioorg Med Chem, 2016).

Columns and labels:
[1] = Oral bioavailability in beagle dog plasma at 0.2 mg/kg by LC-MS/MS method; type: ADME, organism-based, Canis lupus familiaris
Procedure, shortened: (§1)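 Dogs dosed iv and po in N-in-1 (cassette) format. The same vehicle was used for both routes: 70% water, 10% ethanol, 10% dimethylacetamide, 10% polypropylene glycol.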

[2] = (§2) Volume of distribution at steady state in beagle dog plasma at 0.2 mg/kg, iv and 0.2 mg/kg, po by LC-MS/MS method; type: ADME, organism-based, Canis lupus familiaris; details: beagle, plasma, read-out: Vdss; procedure, shortened: as §1
[3] = (§3) Clearance in beagle dog plasma at 0.2 mg/kg, iv and 0.2 mg/kg, po administered in cassette format by LC-MS/MS method; type: ADME, organism-based, Canis lupus familiaris; details: beagle, plasma; procedure, shortened: as §1
[4] = AUC in beagle dog plasma at 0.2 mg/kg, iv and 0.2 mg/kg, po by LC-MS/MS method; type: ADME, organism-based, Canis lupus familiaris; procedure, shortened: as §1
Plasma = assay: Anticoagulant activity in human plasma assessed as concentration required for 50% increase in activated partial thromboplastin time by automated coagulation analyzer; type: functional
Procedure, shortened: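 aPTT clotting assay in pooled normal human plasma on an automated coagulation analyzer with commercial reagents. EC1.5x is the inhibitor plasma concentration giving a 50% increase in clotting time over the no-inhibitor control.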

Coagulation factor XI = Coagulation factor XI (Homo sapiens, UniProt P03951)
[5] = (§4) Half life in beagle dog plasma at 0.2 mg/kg, iv and 0.2 mg/kg, po by LC-MS/MS method; type: ADME, organism-based, Canis lupus familiaris; details: beagle, plasma; procedure, shortened: as §1
Canis familiaris [6] = assay: Volume of distribution at steady state in beagle dog plasma at 0.27 mg/kg, iv and 0.43 mg/kg, po by LC-MS/MS method; type: ADME, organism-based, Canis lupus familiaris; details: in vivo; procedure, shortened: as §1
[7] = Oral bioavailability in beagle dog plasma at 0.43 mg/kg by LC-MS/MS method; type: ADME, organism-based, Canis lupus familiaris; procedure, shortened: as §1
[8] = Inhibition of human […] chymotrypsin assessed as reduction in release of p-nitroaniline after 10 to 120 mins by Michaelis-Menten equation analysis
Canis familiaris [9] = assay: Clearance in beagle dog plasma at 0.27 mg/kg, iv and 0.43 mg/kg, po administered in cassette format by LC-MS/MS method; type: ADME, organism-based, Canis lupus familiaris; details: in vivo; procedure, shortened: as §1
Canis familiaris [10] = assay: Half life in beagle dog plasma at 0.27 mg/kg, iv and 0.43 mg/kg, po by LC-MS/MS method; type: ADME, organism-based, Canis lupus familiaris; details: in vivo; procedure, shortened: as §1
Canis familiaris [11] = assay: as §2; type: ADME, organism-based, Canis lupus familiaris; details: in vivo; procedure, shortened: as §1
Canis familiaris [12] = assay: as §3; type: ADME, organism-based, Canis lupus familiaris; details: in vivo; procedure, shortened: as §1
Canis familiaris [13] = assay: as §4; type: ADME, organism-based, Canis lupus familiaris; details: in vivo; procedure, shortened: as §1
[14] = molecular target: Urokinase-type plasminogen activator (Homo sapiens, UniProt P00749); assay: Inhibition of human urokinase assessed as reduction in release of p-nitroaniline after 10 to 120 mins by Michaelis-Menten equation analysis
Procedure, shortened: (§5)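 Purified human enzymes with commercial synthetic peptide substrates. IC50 from 4–11 inhibitor concentrations, run in duplicate at a fixed substrate concentration (standard error <20%). Ki = IC50/(1+S/Km), assuming competitive inhibition.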

Plasminogen = Plasminogen (Homo sapiens, UniProt P00747); assay: Inhibition of human plasmin assessed as reduction in release of p-nitroaniline after 10 to 120 mins by Michaelis-Menten equation analysis; procedure, shortened: as §5
Coagulation factor VII = molecular target: T1, Coagulation factor VII (Homo sapiens, UniProt P08709); assay: Inhibition of human coagulation factor 7a assessed as reduction in release of p-nitroaniline after 10 to 120 mins by Michaelis-Menten equation analysis; procedure, shortened: as §5
T1 sequence (P08709 whole entry): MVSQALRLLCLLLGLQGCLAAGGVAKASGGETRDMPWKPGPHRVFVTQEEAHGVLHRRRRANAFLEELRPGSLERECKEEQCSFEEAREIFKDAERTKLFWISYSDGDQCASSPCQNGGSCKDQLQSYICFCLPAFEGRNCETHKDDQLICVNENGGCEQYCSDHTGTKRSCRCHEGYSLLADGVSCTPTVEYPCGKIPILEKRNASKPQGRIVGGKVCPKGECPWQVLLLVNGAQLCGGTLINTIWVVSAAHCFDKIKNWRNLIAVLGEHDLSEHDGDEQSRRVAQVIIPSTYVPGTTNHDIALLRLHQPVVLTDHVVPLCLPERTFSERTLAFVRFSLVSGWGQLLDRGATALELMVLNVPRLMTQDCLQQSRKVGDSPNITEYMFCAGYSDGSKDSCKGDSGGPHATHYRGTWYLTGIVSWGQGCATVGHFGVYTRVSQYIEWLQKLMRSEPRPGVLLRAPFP

[15] = molecular target: Vitamin K-dependent protein C (Homo sapiens, UniProt P04070); assay: Inhibition of human activated protein C assessed as reduction in release of p-nitroaniline after 10 to 120 mins by Michaelis-Menten equation analysis; procedure, shortened: as §5
Trypsin = Trypsin (Homo sapiens, UniProt P07477+P07478+P35030); assay: Inhibition of human coagulation trypsin assessed as reduction in release of p-nitroaniline after 10 to 120 mins by Michaelis-Menten equation analysis; type: protein assay; procedure, shortened: as §5
Coagulation factor X = Coagulation factor X (Homo sapiens, UniProt P00742); assay: Inhibition of human coagulation factor 10a assessed as reduction in release of p-nitroaniline after 10 to 120 mins by Michaelis-Menten equation analysis; procedure, shortened: as §5
[16] = molecular target: Tissue-type plasminogen activator (Homo sapiens, UniProt P00750); assay: Inhibition of human TPA assessed as reduction in release of p-nitroaniline after 10 to 120 mins by Michaelis-Menten equation analysis; procedure, shortened: as §5
Coagulation factor IX = Coagulation factor IX (Homo sapiens, UniProt P00740); assay: Inhibition of human coagulation factor 9a assessed as reduction in release of p-nitroaniline after 10 to 120 mins by Michaelis-Menten equation analysis; procedure, shortened: as §5
Plasma kallikrein = Plasma kallikrein (Homo sapiens, UniProt P03952); assay: Inhibition of human plasma kallikrein assessed as reduction in release of p-nitroaniline after 10 to 120 mins by Michaelis-Menten equation analysis; type: cell-free; procedure, shortened: as §5
Prothrombin = Prothrombin (Homo sapiens, UniProt P00734); assay: Inhibition of human coagulation thrombin assessed as reduction in release of p-nitroaniline after 10 to 120 mins by Michaelis-Menten equation analysis; procedure, shortened: as §5

Coagulation factor XI, sequence (P03951 19-387 limits assumed): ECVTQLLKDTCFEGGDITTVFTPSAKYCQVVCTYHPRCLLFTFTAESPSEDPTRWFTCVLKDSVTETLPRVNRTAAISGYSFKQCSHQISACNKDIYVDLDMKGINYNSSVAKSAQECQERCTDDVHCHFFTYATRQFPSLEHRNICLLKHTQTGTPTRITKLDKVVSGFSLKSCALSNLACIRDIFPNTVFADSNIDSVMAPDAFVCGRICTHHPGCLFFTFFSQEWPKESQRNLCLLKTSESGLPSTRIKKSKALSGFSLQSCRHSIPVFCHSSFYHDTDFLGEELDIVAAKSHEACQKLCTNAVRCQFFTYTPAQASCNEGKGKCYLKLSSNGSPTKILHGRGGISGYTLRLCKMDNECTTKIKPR
Coagulation factor XI, sequence (P03951 388-625 limits assumed): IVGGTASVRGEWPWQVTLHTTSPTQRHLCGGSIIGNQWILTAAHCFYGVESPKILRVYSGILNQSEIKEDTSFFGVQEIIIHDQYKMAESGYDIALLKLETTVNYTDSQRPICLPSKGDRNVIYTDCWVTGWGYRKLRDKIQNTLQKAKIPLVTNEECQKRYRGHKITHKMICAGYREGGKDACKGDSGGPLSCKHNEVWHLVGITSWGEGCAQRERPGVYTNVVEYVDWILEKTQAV
Plasma kallikrein, sequence (P03952 20-390 limits assumed): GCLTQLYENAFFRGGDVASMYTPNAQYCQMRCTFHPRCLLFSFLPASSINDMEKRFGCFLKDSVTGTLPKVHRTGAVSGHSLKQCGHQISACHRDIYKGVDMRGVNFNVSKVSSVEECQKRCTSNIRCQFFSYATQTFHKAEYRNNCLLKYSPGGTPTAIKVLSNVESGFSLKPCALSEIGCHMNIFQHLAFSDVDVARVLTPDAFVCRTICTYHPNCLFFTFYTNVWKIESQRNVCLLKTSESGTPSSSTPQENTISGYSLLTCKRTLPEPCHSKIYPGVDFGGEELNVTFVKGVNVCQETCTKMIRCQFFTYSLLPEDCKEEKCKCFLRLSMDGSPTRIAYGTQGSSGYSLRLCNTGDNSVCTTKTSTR
Plasma kallikrein, sequence (P03952 391-638 limits assumed): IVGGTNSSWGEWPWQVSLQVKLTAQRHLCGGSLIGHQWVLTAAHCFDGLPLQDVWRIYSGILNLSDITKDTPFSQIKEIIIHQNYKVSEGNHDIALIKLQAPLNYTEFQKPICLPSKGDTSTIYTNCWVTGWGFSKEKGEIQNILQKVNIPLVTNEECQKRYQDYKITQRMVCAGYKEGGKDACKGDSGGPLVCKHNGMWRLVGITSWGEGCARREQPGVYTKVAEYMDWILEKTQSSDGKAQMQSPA
Coagulation factor X, sequence (P00742 41-179 limits assumed): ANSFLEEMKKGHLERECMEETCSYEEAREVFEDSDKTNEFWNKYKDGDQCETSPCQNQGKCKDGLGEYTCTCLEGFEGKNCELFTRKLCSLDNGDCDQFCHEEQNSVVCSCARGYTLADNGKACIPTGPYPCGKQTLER
Coagulation factor X, sequence (P00742 235-488 limits assumed): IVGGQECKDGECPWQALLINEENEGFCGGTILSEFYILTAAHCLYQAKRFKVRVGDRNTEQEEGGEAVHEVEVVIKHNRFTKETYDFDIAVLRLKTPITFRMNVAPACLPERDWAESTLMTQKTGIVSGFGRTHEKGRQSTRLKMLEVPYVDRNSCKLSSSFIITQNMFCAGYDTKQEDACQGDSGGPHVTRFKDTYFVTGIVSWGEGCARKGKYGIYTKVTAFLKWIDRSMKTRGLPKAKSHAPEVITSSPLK
Tissue-type plasminogen activator, sequence (P00750 whole entry): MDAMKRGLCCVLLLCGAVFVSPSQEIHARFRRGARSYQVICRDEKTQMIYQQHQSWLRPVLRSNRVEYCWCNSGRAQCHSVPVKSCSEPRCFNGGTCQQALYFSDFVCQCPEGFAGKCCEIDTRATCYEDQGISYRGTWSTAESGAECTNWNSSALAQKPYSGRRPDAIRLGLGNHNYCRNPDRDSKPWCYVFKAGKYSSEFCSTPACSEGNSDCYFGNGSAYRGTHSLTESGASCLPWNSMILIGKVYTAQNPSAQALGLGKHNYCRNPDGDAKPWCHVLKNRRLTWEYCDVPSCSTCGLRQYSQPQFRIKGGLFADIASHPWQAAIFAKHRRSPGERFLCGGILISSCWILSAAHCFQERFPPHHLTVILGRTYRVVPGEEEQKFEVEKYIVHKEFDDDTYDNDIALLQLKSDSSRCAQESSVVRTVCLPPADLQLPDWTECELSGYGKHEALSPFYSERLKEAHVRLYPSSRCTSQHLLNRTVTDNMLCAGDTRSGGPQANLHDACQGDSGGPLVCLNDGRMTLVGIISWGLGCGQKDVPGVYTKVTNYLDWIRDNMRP
Plasminogen, sequence (P00747 97-580 limits assumed): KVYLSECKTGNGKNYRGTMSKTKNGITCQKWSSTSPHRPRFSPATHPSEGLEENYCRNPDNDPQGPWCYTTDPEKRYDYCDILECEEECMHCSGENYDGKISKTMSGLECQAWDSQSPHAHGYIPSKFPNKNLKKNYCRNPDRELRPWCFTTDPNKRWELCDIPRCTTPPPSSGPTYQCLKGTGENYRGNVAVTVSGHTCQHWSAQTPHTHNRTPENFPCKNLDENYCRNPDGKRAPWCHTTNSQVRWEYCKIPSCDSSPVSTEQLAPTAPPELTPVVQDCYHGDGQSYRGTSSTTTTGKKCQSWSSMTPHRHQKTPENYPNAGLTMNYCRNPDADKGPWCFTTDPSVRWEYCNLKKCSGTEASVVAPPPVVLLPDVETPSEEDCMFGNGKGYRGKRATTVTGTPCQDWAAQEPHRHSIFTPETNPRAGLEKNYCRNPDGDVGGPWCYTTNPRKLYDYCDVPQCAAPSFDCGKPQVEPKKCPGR
Plasminogen, sequence (P00747 581-810 limits assumed): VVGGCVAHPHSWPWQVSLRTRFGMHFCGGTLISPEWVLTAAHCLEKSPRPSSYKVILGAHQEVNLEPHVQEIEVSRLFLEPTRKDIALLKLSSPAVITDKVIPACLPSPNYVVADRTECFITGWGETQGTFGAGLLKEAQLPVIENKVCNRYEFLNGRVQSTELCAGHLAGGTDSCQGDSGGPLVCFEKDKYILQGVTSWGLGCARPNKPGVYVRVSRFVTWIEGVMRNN
Vitamin K-dependent protein C, sequence (P04070 43-197 limits assumed): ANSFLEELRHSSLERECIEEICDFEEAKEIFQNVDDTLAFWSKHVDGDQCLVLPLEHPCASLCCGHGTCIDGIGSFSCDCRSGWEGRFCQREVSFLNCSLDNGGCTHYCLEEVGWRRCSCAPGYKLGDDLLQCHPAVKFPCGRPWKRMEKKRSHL
Vitamin K-dependent protein C, sequence (P04070 212-461 limits assumed): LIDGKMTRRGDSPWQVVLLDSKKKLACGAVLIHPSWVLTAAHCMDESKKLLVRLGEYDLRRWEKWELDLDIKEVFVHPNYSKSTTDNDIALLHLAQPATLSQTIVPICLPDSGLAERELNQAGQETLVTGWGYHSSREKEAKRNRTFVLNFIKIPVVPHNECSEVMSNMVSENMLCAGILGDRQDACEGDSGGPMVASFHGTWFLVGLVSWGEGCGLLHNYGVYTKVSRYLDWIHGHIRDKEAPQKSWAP
Coagulation factor IX, sequence (P00740 47-191 limits assumed): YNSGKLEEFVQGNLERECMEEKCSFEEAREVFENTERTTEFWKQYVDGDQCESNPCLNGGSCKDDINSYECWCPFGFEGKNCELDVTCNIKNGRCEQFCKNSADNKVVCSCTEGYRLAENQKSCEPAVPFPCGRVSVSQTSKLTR
Coagulation factor IX, sequence (P00740 227-461 limits assumed): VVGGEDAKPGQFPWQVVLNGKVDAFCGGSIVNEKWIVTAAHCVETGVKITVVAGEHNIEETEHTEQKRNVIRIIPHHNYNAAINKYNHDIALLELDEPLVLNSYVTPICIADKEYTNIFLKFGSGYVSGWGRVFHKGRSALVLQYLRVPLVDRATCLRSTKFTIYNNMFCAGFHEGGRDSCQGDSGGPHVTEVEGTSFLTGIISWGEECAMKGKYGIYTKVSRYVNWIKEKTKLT

Compound | EC1.5 (Plasma) [µM] | Ki (Coagulation factor XI) [µM] | further results
COC(=O)Nc1ccc(-c2cc([C@H](Cc3ccccc3)NC(=O)/C=C/c3cc(Cl)ccc3-n3cnnn3)ncn2)cc1 | 21 | 0.0067 | bioavailability [1]: 28%; Vd [2]: 4 L/kg; clearance [3]: 0.122 mL/min/kg; AUC [4]: 0.23 µM·h; half-life [5]: 6.8 h
NC[C@H]1CC[C@H](C(=O)NC(Cc2ccccc2)c2cc(-c3ccc4[nH]nc(O)c4c3)ccn2)CC1 (mixture of isomers) | 0.5 | 0.0075 | 
COC(=O)Nc1ccc(-c2cccc([C@H](Cc3ccccc3)NC(=O)[C@H]3CC[C@H](CN)CC3)c2)cc1 | 13 | 0.017 | 
NC[C@H]1CC[C@H](C(=O)N[C@H](Cc2ccccc2)c2cc(-c3ccc4c(N)noc4c3)ccn2)CC1 |  | 0.0032 | 
NC[C@H]1CC[C@H](C(=O)N[C@@H](Cc2ccccc2)c2cc(-c3ccc4c(N)n[nH]c4c3)ccn2)CC1 | 0.5 | 0.0072 | Vdss (Canis familiaris [6]): 3.4 L/kg; bioavailability [7]: 0%; Ki [8]: > 20.8 µM; clearance (Canis familiaris [9]): 50 mL/min/kg; t1/2 (Canis familiaris [10]): 1.2 h
COC(=O)Nc1ccc(-c2cc([C@H](Cc3ccccc3)NC(=O)/C=C/c3cc(Cl)ccc3-n3cnnn3)[nH]c(=O)c2)cc1 | 2.8 | 0.0024 | bioavailability [1]: 0%; Vdss (Canis familiaris [11]): 1.6 L/kg; clearance (Canis familiaris [12]): 30 mL/min/kg; t1/2 (Canis familiaris [13]): 1.5 h
NC[C@H]1CC[C@H](C(=O)NC(Cc2ccccc2)c2cc(-c3ccc4c(N)ncnc4c3)ccn2)CC1 (mixture of isomers) | 2.8 | 0.01 | 
Cn1[nH]c2ccc(-c3ccnc(C(Cc4ccccc4)NC(=O)[C@H]4CC[C@H](CN)CC4)c3)cc2c1=O (mixture of isomers) |  | 0.11 | 
COC(=O)Nc1ccc(-c2c[nH]c([C@H](Cc3ccccc3)NC(=O)/C=C/c3cc(Cl)ccc3-n3cnnn3)n2)cc1 | 8.6 |  | bioavailability [1]: 10%; clearance (Canis familiaris [12]): 21 mL/min/kg; AUC [4]: 0.03 µM·h
NC[C@H]1CC[C@H](C(=O)NC(Cc2ccccc2)c2cc(-c3ccc4c(N)noc4c3)ccn2)CC1 (mixture of isomers) |  | 0.0092 | 
NC[C@H]1CC[C@H](C(=O)NC(Cc2ccccc2)c2cc(-c3ccc4c(N)nccc4c3)ccn2)CC1 (mixture of isomers) |  | 0.144 | 
NC[C@H]1CC[C@H](C(=O)N[C@@H](Cc2ccccc2)c2cc(-c3ccc4c(N)noc4c3)ccn2)CC1 | 0.6 | 0.0038 | 
NC[C@H]1CC[C@H](C(=O)N[C@@H](Cc2ccccc2)c2nc(-c3ccc4c(N)n[nH]c4c3)c(Cl)[nH]2)CC1 | 0.32 |  | 
NC[C@H]1CC[C@H](C(=O)NC(Cc2ccccc2)c2cc(-c3ccc(N)nc3)ccn2)CC1 (mixture of isomers) |  | 0.024 | 
NC[C@H]1CC[C@H](C(=O)NC(Cc2ccccc2)c2cc(-c3ccc4[nH]ncc4c3)ccn2)CC1 (mixture of isomers) |  | 0.061 | 
COC(=O)Nc1ccc(-c2cc([C@H](Cc3ccccc3)NC(=O)[C@H]3CC[C@H](CN)CC3)ccn2)cc1 | 0.9 | 0.0079 | 
NC[C@H]1CC[C@H](C(=O)NC(Cc2ccccc2)c2cc(-c3ccc4c(O)n[nH]c4c3)ccn2)CC1 (mixture of isomers) |  | 0.097 | 
COC(=O)Nc1ccc(-c2ccnc(C(Cc3ccccc3)NC(=O)[C@H]3CC[C@H](CN)CC3)c2)cc1 (mixture of isomers) | 3.7 | 0.012 | 
NC[C@H]1CC[C@H](C(=O)NC(Cc2ccccc2)c2cc(-c3ccc(N)c(C(=O)O)c3)ccn2)CC1 (mixture of isomers) | 0.8 | 0.0053 | 
NC[C@H]1CC[C@H](C(=O)NC(Cc2ccccc2)c2cc(-c3ccc4cn[nH]c4c3)ccn2)CC1 (mixture of isomers) | >40 | 0.087 | 
NC[C@H]1CC[C@H](C(=O)NC(Cc2ccccc2)c2cc(-c3ccc(N)cc3)ccn2)CC1 (mixture of isomers) | 35 | 0.056 | 
NC[C@H]1CC[C@H](C(=O)NC(Cc2ccccc2)c2cc(-c3ccc4[nH]nc(N)c4c3)ccn2)CC1 (mixture of isomers) | 26 | 0.053 | 
COc1n[nH]c2ccc(-c3ccnc(C(Cc4ccccc4)NC(=O)[C@H]4CC[C@H](CN)CC4)c3)cc12 (mixture of isomers) | >40 | 0.087 | 
COC(=O)Nc1ccc(-c2cncc([C@H](Cc3ccccc3)NC(=O)[C@H]3CC[C@H](CN)CC3)c2)cc1 | 1.3 | 0.0084 | 
NC[C@H]1CC[C@H](C(=O)NC(Cc2ccccc2)c2cc(-c3cccc(C(=O)O)c3)ccn2)CC1 (mixture of isomers) |  | 0.205 | 
NC[C@H]1CC[C@H](C(=O)N[C@@H](Cc2ccccc2)c2cc(-c3ccc4[nH]nc(O)c4c3)ccn2)CC1 | 0.4 | 0.0037 | Ki [14]: > 14.1 µM; Ki (Plasminogen): > 22.1 µM; Ki (Coagulation factor VII): > 15.2 µM; Ki [15]: > 30.2 µM; Ki (Trypsin): 0.999 µM; Ki [8]: > 20.8 µM; Ki (Coagulation factor X): > 9 µM; Ki [16]: > 21.9 µM; Ki (Coagulation factor IX): > 34.9 µM; Ki (Plasma kallikrein): 0.55 µM; Ki (Prothrombin): > 12.6 µM
